From ChEMBL document CHEMBL2176901, “Pyrrolo[3,4-h]quinolinones a new class of photochemotherapeutic agents” (Bioorg Med Chem, 2011)
Active and inactive are the calls of the source. No cut-off for these calls is given here.

Key:
[1] = Drug uptake in cytoplasm of human NCTC-2544 cells at 10 uM after 2 hrs by fluorescence microphotography; type: ADME, cell-based; details: nctc-2544, 2 h
Procedure, shortened: (§1)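 NCTC-2544 cells attached in Petri dishes, given compound at 10 μM for 2 h, washed with HBSS. Then 30 min with Rhodamine 123 (mitochondria), LysoTracker RED, CellMask Orange (plasma membrane) or ER-Tracker. Blue compound fluorescence overlaid on probe images by video-confocal microscopy.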

[2] = Phototoxicity in 2.5 J/cm'2 UV-A irradiated human NCTC-2544 cells after 72 hrs by MTT assay; type: functional, cell-based; details: NCTC-2544, light or radiation study
Procedure, shortened: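 HL-60 and Jurkat (8×10³/well, RPMI-1640) and MCF-7, LoVo, NCTC-2544 (5×10³/well; DMEM or Ham's F12) preincubated 18 h at 37 °C, 5% CO₂. Compound in DMSO diluted in HBSS pH 7.2, 30 min at 37 °C, then UV-A at 2.5 or 3.75 J/cm². Medium replaced, 72 h incubation, MTT read-out. IC50 as mean ± SEM of three experiments.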

[3] = Phototoxicity in 3.75 J/cm'2 UV-A irradiated human NCTC-2544 cells after 72 hrs by MTT assay; type: functional, cell-based; details: NCTC-2544, light or radiation study
Procedure, shortened: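 Seeded at 5 × 10³ cells/well with 10% FBS: MCF-7 and NCTC-2544 in DMEM, LoVo in Ham's F12. Pre-incubated 18 h at 37 °C, 5% CO2. Compound (DMSO stock diluted in HBSS pH 7.2) was applied for 30 min at 37 °C, then UV-A irradiation (mainly 365 nm, 4.0 mW/cm²). Medium was restored for 72 h before MTT. IC50 is the mean ± SEM of three experiences.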

[4] = Photodegradation of the compound in DMSO assessed as formation of photoproducts at 20 uM at 1.3 to 14.1 J/cm'2 UV-A irradiation; type: physicochemical
Procedure, shortened: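 Compound solutions at 20 μM in DMSO exposed to increasing UV-A doses (HPW 125 lamps, mainly 365 nm, 4.0 mW cm⁻²). Absorption spectra recorded after each dose; isosbestic points noted.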

MCF7 [5] = assay: Phototoxicity in 2.5 J/cm'2 UV-A irradiated human MCF7 cells assessed as cell viability after 72 hrs by MTT assay in presence of radical scavenger NaN3; type: functional, cell-based
Procedure, shortened: (§2)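 MCF-7 cells given compound plus scavenger in HBSS, 30 min at 37 °C, then UV-A (2.5 J/cm², 365 nm lamp). Medium replaced; viability by MTT after 72 h. Means ± SEM of at least three independent experiments.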

MCF7 [6] = assay: Phototoxicity in 2.5 J/cm'2 UV-A irradiated human MCF7 cells assessed as cell viability after 72 hrs by MTT assay in presence of radical scavenger BHA; type: functional, cell-based; procedure, shortened: as §2
Jurkat [7] = assay: Induction of apoptosis in 3.75 J/cm'2 UV-A irradiated human Jurkat cells assessed as late apoptotic cells at 5 uM after 24 hrs by Annexin-V-FITC and propidium iodide based flow cytometry (reference value: 2.9 %); type: functional
Jurkat [8] = assay: Induction of apoptosis in 3.75 J/cm'2 UV-A irradiated human Jurkat cells assessed as necrotic cells at 5 uM after 24 hrs by Annexin-V-FITC and propidium iodide based flow cytometry (reference value: 4.2 %); type: functional
Jurkat [9] = assay: Induction of apoptosis in 3.75 J/cm'2 UV-A irradiated human Jurkat cells assessed as early apoptotic cells at 10 uM after 24 hrs by Annexin-V-FITC and propidium iodide based flow cytometry (reference value: 1.9 %); type: functional
Jurkat [10] = assay: Induction of apoptosis in 3.75 J/cm'2 UV-A irradiated human Jurkat cells assessed as late apoptotic cells at 10 uM after 24 hrs by Annexin-V-FITC and propidium iodide based flow cytometry (reference value: 2.9 %); type: functional
Jurkat [11] = assay: Cell cycle arrest in UV-A irradiated human Jurkat cells assessed as accumulation at G1 phase at 5 uM after 24 hrs by propidium iodide based flow cytometry (reference value: 64.4 %); type: functional
Procedure, shortened: (§3)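 Exponentially growing Jurkat cells (5×10^5) irradiated with UV-A (365 nm lamp, 2.5 J/cm²) in presence of compound. After 24 h: fixed in ice-cold 70% ethanol, lysed with RNAse A, stained with PI (10 µg/ml), analysed by flow cytometry. Phases calculated on living cells; subG1 is hypodiploid DNA peak.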

Jurkat [12] = assay: Cell cycle arrest in UV-A irradiated human Jurkat cells assessed as accumulation at S phase at 5 uM after 24 hrs by propidium iodide based flow cytometry (reference value: 25.3 %); type: functional; procedure, shortened: as §3
Jurkat [13] = assay: Cell cycle arrest in UV-A irradiated human Jurkat cells assessed as accumulation at S phase at 10 uM after 24 hrs by propidium iodide based flow cytometry (reference value: 25.3 %); type: functional; procedure, shortened: as §3
Jurkat [14] = assay: Cell cycle arrest in UV-A irradiated human Jurkat cells assessed as accumulation at Sub G1 phase at 10 uM after 24 hrs by propidium iodide based flow cytometry (reference value: 0.1 %); type: functional; procedure, shortened: as §3
[15] = Drug uptake in lysosome of human NCTC-2544 cells at 10 uM after 2 hrs by fluorescence microphotography; type: ADME, cell-based; details: nctc-2544, 2 h; procedure, shortened: as §1
[16] = Drug uptake in endoplasmic reticulum of human NCTC-2544 cells at 10 uM after 2 hrs by fluorescence microphotography; type: ADME, cell-based; details: nctc-2544, 2 h; procedure, shortened: as §1
Nucleic Acid [17] = assay: Binding affinity to salmon testes DNA at drug/DNA ratio of 0.02 by linear dichroism analysis; type: nucleic-acid assay; details: Salmonidae
Procedure, shortened: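 Flow linear dichroism in 10 mM phosphate buffer pH 7.2. Samples oriented in a rotating cylindrical cuvette (0.14 cm path, 800 rpm) at several drug/DNA ratios.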

Nucleic Acid [18] = assay: Induction of photo-induced supercoiled Escherichia coli pBR322 DNA at drug:DNA ratio of 1:3 by agarose gel electrophoresis in presence of glutathione; type: nucleic-acid assay
Procedure, shortened: (§4)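 Supercoiled pBR322 (100 ng) in 10 mM phosphate buffer pH 7.2 irradiated with UV-A (3.75 J/cm²) at [DNA]/[drug] 1/3, with additives, under nitrogen or in deuterated buffer as stated. Aliquots then incubated at 37 °C with Fpg or Endo III. Run on 1% agarose in TAE, 80 V for 2 h, stained with ethidium bromide; Form I/II fractions from band densitometry.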

Nucleic Acid [19] = assay: Induction of photo-induced supercoiled Escherichia coli pBR322 DNA damage at drug:DNA ratio of 1:3 by agarose gel electrophoresis in presence of mannitol; type: nucleic-acid assay; procedure, shortened: as §4
Nucleic Acid [20] = assay: Induction of photo-induced supercoiled Escherichia coli pBR322 DNA damage assessed as single strand break at drug:DNA ratio of 1:3 by agarose gel electrophoresis in presence of D2O buffer; type: nucleic-acid assay; procedure, shortened: as §4
Jurkat [21] = assay: Induction of lipid peroxidation in 2.5 J/cm'2 UV-A irradiated human Jurkat cells assessed as increase in TBARS formation after 24 hrs by thiobarbituric acid assay; type: functional, cell-based
Procedure, shortened: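 Lipid peroxidation measured as MDA–thiobarbituric acid adducts, with BHT added to samples; calibrated to a 1,1,3,3-tetraethoxypropane standard curve; protein by Peterson method.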

Nucleic Acid [22] = assay: Induction of photo-induced Escherichia coli pBR322 DNA damage at drug:DNA ratio of 3:1 by agarose gel electrophoresis in presence of endonuclease III

Drug uptake [1]: Active | Stability [4]: Unstable | Drug uptake [15]: Active | Drug uptake [16]: Active | Activity (Nucleic Acid [17]): inactive | Activity (Nucleic Acid [18]): inactive
SMILES: CCOC(=O)c1c2c(c(C)n1C)-c1c(cc(S(=O)(=O)c3ccccc3)c(=O)n1C)CC2
IC50 [2]: 2.4 µM | IC50 [3]: 1.3 µM | Activity (MCF7 [5]): inactive | Activity (MCF7 [6]): inactive | Activity (Jurkat [7]): 11% | Activity (Jurkat [8]): 4.5% | Activity (Jurkat [9]): 23.9% | Activity (Jurkat [10]): 21.4% | Activity (Jurkat [11]): 48.9% | Activity (Jurkat [12]): 46.9% | Activity (Jurkat [13]): 55.6% | Activity (Jurkat [14]): 43% | Activity (Nucleic Acid [19]): inactive | Activity (Nucleic Acid [20]): Active | Activity (Jurkat [21]): Dose-dependent effect | Activity (Nucleic Acid [22]): Active
